Read-outs that look alike come from different tables or passages of the source. Marks after values point to notes of the source that are not given here.
Assays:
[1] = system: human UDP-α-D-glucose-6-dehydrogenase (hUGDH); type: biochemical; settings: for Kcat: UDP-Glc saturation curves, global fit ± standard error
Summary of the method: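 100 nM hexamer (500 nM dimer constructs) in 50 mM HEPES pH 7.5, 50 mM NaCl, 5 mM EDTA, 25 °C, saturating NAD+, varied UDP-Glc and UDP-Xyl. NADH was read at 340 nm. Frieden fits of early progress curves gave vss.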

[2] = system: human UDP-α-D-glucose-6-dehydrogenase (hUGDH); test: Steady state kinetics: NAD+ substrate saturation curves; type: biochemical
Summary of the method: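 Separate 5-min, 25 °C pre-incubations of enzyme and substrate, then mixing. Enzyme was 100 nM hexameric hUGDH in 50 mM HEPES pH 7.5, 50 mM NaCl, 5 mM EDTA, with saturating UDP-Glc and varied NAD+. NADH was followed continuously at 340 nm (6220 M−1cm−1). Progress curves before 10% substrate depletion were fit to Frieden's equation for vss. Saturation curves were fit to the sigmoidal rate equation; n ≥ 10 data points.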

[3] = system: human UDP-α-D-glucose-6-dehydrogenase (hUGDH); test: Stopped-flow analysis of hUGDH hysteresis; type: biochemical; settings: hUGDHFL versus hUGDHΔID, pre-steady state progress curves
Summary of the method: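 Stopped-flow, 25 °C. 500 nM full-length or tail-deleted enzyme in 50 mM HEPES pH 7.5, 50 mM NaCl, 5 mM EDTA was mixed 1:1 with buffer holding substrate and cofactor, giving 250 nM enzyme with both saturating. NADH absorbance at 340 nm was taken every 10–15 ms. Curves were fit to Frieden's equation for lag length; mean and s.d. from ≥ 6 curves.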

[4] = target: T1, human UDP-α-D-glucose-6-dehydrogenase (hUGDH) (Homo sapiens, UniProt O60701); test: Transient state kinetics of UDP-Xyl binding; settings: hUGDHFL versus hUGDHΔID
T1 sequence (O60701 1-464 limits assumed): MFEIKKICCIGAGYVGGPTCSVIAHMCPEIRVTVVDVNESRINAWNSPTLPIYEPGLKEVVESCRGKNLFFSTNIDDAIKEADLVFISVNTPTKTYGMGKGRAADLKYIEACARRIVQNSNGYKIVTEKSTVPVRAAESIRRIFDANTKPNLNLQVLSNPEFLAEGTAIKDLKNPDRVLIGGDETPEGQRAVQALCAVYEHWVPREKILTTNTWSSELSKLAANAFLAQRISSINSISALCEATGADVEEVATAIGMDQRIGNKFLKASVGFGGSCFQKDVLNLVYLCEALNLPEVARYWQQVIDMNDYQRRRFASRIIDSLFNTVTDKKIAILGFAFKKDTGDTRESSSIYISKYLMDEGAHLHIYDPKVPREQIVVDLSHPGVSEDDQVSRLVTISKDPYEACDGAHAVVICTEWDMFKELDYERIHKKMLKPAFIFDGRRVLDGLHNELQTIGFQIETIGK
Summary of the method: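 Stopped-flow intrinsic tryptophan fluorescence at 25 °C (dead time ~1.2 ms): 500 nM enzyme (syringe) mixed with varied UDP-Xyl, excitation 290 nm, emission cutoff filter below 320 nm. Traces were averaged over ≥ 4 replicates per concentration and inner-filter corrected. Six concentrations were globally fit by numerical simulation to a binding-plus-two-isomerization model, selected by confidence contour analysis. Binding free energy used a mM standard state.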

[5] = Thermodynamic shift assay; type: physicochemical; settings: thermal denaturation, hUGDHFL-dimer versus hUGDHΔID-dimer (Fig. 3d)
Summary of the method: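 Dimeric constructs at 0.1 mg/mL with 5X SYPRO Orange in 50 mM HEPES pH 7.5, 50 mM NaCl, 5 mM EDTA were spun and equilibrated 20 min. Fluorescence (excitation 470–505 nm, emission 540–570 nm) was recorded every 30 s while heating from 25 to 80 °C at […] in a qPCR instrument. Buffer-control baselines were subtracted; N ≥ 3.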

Molecule	Kcat [1] [s⁻¹]	Hill (h) ([2]; NAD+ saturation (Equation 6))	Kcat ([2]; NAD+ saturation curves) [S^-1]	K0.5 (NAD^+) ([2]; NAD+ saturation, sigmoidal rate equation (Equation 6), hexameric enzyme) [mM]	slowing of the rate of activation hysteresis (E* to E) by the ID-tail [3] [%]	enhancement of the initial UDP-Xyl binding step by the ID-tail [4] [fold]	gain in affinity of the initial UDP-Xyl binding step [4] [kcal/mol]	ΔΔG, change in UDP-Xyl binding free energy ([1]; relative to the hUGDHΔID-A136M)	destabilization by the ID-tail [5] [°C]
FL: full-length human UDP-α-D-glucose-6-dehydrogenase with the native 30-residue ID-tail (residues 465–494) (protein, UniProt O60701 1-494, looked up, full-length) MFEIKKICCIGAGYVGGPTCSVIAHMCPEIRVTVVDVNESRINAWNSPTLPIYEPGLKEVVESCRGKNLFFSTNIDDAIKEADLVFISVNTPTKTYGMGKGRAADLKYIEACARRIVQNSNGYKIVTEKSTVPVRAAESIRRIFDANTKPNLNLQVLSNPEFLAEGTAIKDLKNPDRVLIGGDETPEGQRAVQALCAVYEHWVPREKILTTNTWSSELSKLAANAFLAQRISSINSISALCEATGADVEEVATAIGMDQRIGNKFLKASVGFGGSCFQKDVLNLVYLCEALNLPEVARYWQQVIDMNDYQRRRFASRIIDSLFNTVTDKKIAILGFAFKKDTGDTRESSSIYISKYLMDEGAHLHIYDPKVPREQIVVDLSHPGVSEDDQVSRLVTISKDPYEACDGAHAVVICTEWDMFKELDYERIHKKMLKPAFIFDGRRVLDGLHNELQTIGFQIETIGKKVSSKRIPYAPSGEIPKFSLQDPPNKKPKV	0.8 ± 0.01	0.8 ± 0.1	0.9 ± 0.08	0.8 ± 0.20	39	4.4	-0.9	–	–
FL-A136M: full-length hUGDH with the allostery quenching A136M substitution (protein, UniProt O60701 1-494, looked up, variant A136M, full-length) MFEIKKICCIGAGYVGGPTCSVIAHMCPEIRVTVVDVNESRINAWNSPTLPIYEPGLKEVVESCRGKNLFFSTNIDDAIKEADLVFISVNTPTKTYGMGKGRAADLKYIEACARRIVQNSNGYKIVTEKSTVPVRMAESIRRIFDANTKPNLNLQVLSNPEFLAEGTAIKDLKNPDRVLIGGDETPEGQRAVQALCAVYEHWVPREKILTTNTWSSELSKLAANAFLAQRISSINSISALCEATGADVEEVATAIGMDQRIGNKFLKASVGFGGSCFQKDVLNLVYLCEALNLPEVARYWQQVIDMNDYQRRRFASRIIDSLFNTVTDKKIAILGFAFKKDTGDTRESSSIYISKYLMDEGAHLHIYDPKVPREQIVVDLSHPGVSEDDQVSRLVTISKDPYEACDGAHAVVICTEWDMFKELDYERIHKKMLKPAFIFDGRRVLDGLHNELQTIGFQIETIGKKVSSKRIPYAPSGEIPKFSLQDPPNKKPKV	0.7 ± 0.01	–	–	–	–	–	–	0.03^g kcal•mol^-1	–
hUGDH: human UDP-α-D-glucose-6-dehydrogenase, named without a construct (protein, UniProt O60701 1-494, looked up) UDP-glucose 6-dehydrogenase: MFEIKKICCIGAGYVGGPTCSVIAHMCPEIRVTVVDVNESRINAWNSPTLPIYEPGLKEVVESCRGKNLFFSTNIDDAIKEADLVFISVNTPTKTYGMGKGRAADLKYIEACARRIVQNSNGYKIVTEKSTVPVRAAESIRRIFDANTKPNLNLQVLSNPEFLAEGTAIKDLKNPDRVLIGGDETPEGQRAVQALCAVYEHWVPREKILTTNTWSSELSKLAANAFLAQRISSINSISALCEATGADVEEVATAIGMDQRIGNKFLKASVGFGGSCFQKDVLNLVYLCEALNLPEVARYWQQVIDMNDYQRRRFASRIIDSLFNTVTDKKIAILGFAFKKDTGDTRESSSIYISKYLMDEGAHLHIYDPKVPREQIVVDLSHPGVSEDDQVSRLVTISKDPYEACDGAHAVVICTEWDMFKELDYERIHKKMLKPAFIFDGRRVLDGLHNELQTIGFQIETIGKKVSSKRIPYAPSGEIPKFSLQDPPNKKPKV	–	–	–	–	–	–	–	–	3.5
